Results on 18 compounds are retold here after ChEMBL document CHEMBL1144664, “Design, synthesis, and SAR of new pyrrole-oxindole progesterone receptor modulators leading to 5-(7-fluoro-3,3-dimethyl-2-oxo-2,3-dihydro-1H-indol-5-yl)-1-methyl-1H-pyrrole-2-carbonitrile (WAY-255348)” (J Med Chem, 2008).

Series [1] deals with T1, Progesterone receptor (Homo sapiens, UniProt P06401).
T1 sequence (P06401 whole entry): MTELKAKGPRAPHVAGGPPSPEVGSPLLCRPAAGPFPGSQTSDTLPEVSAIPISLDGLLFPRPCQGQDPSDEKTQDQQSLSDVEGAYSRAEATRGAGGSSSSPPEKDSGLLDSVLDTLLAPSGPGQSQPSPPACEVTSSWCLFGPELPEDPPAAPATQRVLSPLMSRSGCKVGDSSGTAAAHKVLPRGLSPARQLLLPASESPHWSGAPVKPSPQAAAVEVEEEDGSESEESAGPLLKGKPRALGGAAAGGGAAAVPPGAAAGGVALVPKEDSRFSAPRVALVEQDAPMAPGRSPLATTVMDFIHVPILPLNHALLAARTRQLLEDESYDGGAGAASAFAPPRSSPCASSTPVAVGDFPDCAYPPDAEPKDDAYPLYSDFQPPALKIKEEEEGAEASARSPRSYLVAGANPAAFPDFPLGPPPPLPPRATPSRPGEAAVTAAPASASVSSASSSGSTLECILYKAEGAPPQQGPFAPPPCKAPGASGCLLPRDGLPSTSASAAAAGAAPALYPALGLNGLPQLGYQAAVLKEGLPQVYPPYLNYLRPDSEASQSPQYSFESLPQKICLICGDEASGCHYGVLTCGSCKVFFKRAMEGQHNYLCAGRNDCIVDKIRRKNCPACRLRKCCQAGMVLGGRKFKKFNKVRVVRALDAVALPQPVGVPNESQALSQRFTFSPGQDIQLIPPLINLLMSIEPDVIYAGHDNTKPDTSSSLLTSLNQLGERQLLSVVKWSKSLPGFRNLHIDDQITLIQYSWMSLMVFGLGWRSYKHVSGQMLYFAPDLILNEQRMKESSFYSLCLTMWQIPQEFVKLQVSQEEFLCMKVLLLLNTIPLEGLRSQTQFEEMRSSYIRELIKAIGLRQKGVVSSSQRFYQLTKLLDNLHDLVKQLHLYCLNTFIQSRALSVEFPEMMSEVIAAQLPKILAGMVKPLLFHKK
Nature of the series: Agonist activity at human PR expressed in human T47D cells assessed as stimulation of alkaline phosphatase. The format is functional, cell-based. The gist of the method:
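Cell-based agonist-mode assay in T47D cells, without progesterone. Cells were suspended in DMEM/F12 with 5% charcoal-stripped FBS, then incubated with compound for 24 h at 37 °C in 5% CO2. Cells were lysed in 0.1 M Tris-HCl pH 9.8 with 0.2% Triton, and 4 mM p-nitrophenyl phosphate was added. OD405 was read every 5 min for 30 min. EC50 comes from dose-response analysis and is the mean of at least duplicates.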

The target of series [2] is T1, Progesterone receptor. Nature of the series: Displacement of [3H]R5020 from human PR in human T47D cells by whole cell assay. The format is cell-based.
For series [3], the target named is T1, Progesterone receptor. Nature of the series: Antagonist activity at human PR expressed in human T47D cells assessed as inhibition of progesterone induced alkaline phosphatase. Format: functional, cell-based.
The nature of series [4]: Stability in human liver microsome assessed as half life. Conditions: liver microsomes. The format is ADME. Summed up: (§1)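 Female rat, cynomolgus monkey and human liver microsome stability; half-life (min) reported.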
In general terms: Microsomes from liver hold many membrane-bound enzymes, among them those of drug oxidation.

A short description of series [5]: Stability in rat liver microsome assessed as half life. The format is ADME. The note with it: liver microsomes. Summed up: as §1
The nature of series [6]: Stability in cynomolgus monkey liver microsome assessed as half life. Format: ADME, Macaca fascicularis. The note with it: liver microsomes. The gist of the method: as §1
In series [7] the test system is Cynomolgus monkey. In words: Induction of early menses in cynomolgus monkey at 5 mg/kg, po. Also noted: dose 5 mg/kg, route oral. The format is organism-based, Macaca fascicularis. The note with it: in vivo.
The species named for series [8] is Rattus norvegicus. Nature of the series: Antagonist activity in rat uterus assessed as progesterone-induced decidualization response in stromal cells. The format is functional. The gist of the method:
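Female rat decidualization model: compound given orally in 0.5% methyl cellulose/2% Tween 80 to antagonize the progesterone-induced decidual response of uterine stromal cells. ED50 reported.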

Series [9] is described as follows: Drug level in Sprague-Dawley rat at 0.5 mg/kg, iv. Format: ADME, organism-based. Also noted: dose 0.5 mg/kg, route intravenous. The note with it: in vivo. Summed up:
(§2)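 Female Sprague–Dawley rats dosed as 1-in-4 cassette or discrete studies. iv in DMSO/PEG200 20:80; po in aqueous 2% Tween 80/0.5% methyl cellulose. Parameters reported: C0, Cmax, t1/2, plasma clearance, Vss, AUC0-inf and %F.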

Series [10] in a line: Volume of distribution at steady state in cynomolgus monkey at […], iv. The note with it: in vivo, read-out: Vdss. The format is ADME, organism-based, Macaca fascicularis. More on the design: dose 0.25 mg/kg, route intravenous.
Series [11] is described as follows: Volume of distribution at steady state in Sprague-Dawley rat at 0.5 mg/kg, iv. Conditions: in vivo, read-out: Vdss. More on the design: dose 0.5 mg/kg, route intravenous. The format is ADME, organism-based. Summed up:
as §2

The nature of series [12]: AUC (0 to infinity) in Sprague-Dawley rat at 0.5 mg/kg, iv. The format is ADME, organism-based. Also noted: time infinity, dose 0.5 mg/kg, route intravenous. The note with it: plasma.
A short description of series [13]: Plasma clearance in Sprague-Dawley rat at 0.5 mg/kg, iv. Also noted: dose 0.5 mg/kg, route intravenous. Format: ADME, organism-based. The gist of the method: as §2
Series [14] is described as follows: Plasma clearance in cynomolgus monkey at […], iv. Format: ADME, organism-based, Macaca fascicularis. More on the design: dose 0.25 mg/kg, route intravenous.
A short description of series [15]: Drug level in cynomolgus monkey at […], iv. The format is ADME, organism-based, Macaca fascicularis. Also noted: dose 0.25 mg/kg, route intravenous. The note with it: in vivo.
A short description of series [16]: Half life in Sprague-Dawley rat at 0.5 mg/kg, iv. Format: ADME, organism-based. Also noted: dose 0.5 mg/kg, route intravenous. Conditions: in vivo. Summed up: as §2

On to `Cn1c(C#N)ccc1-c1ccc2c(c1)C(C)(C)OC(=S)N2` [TANAPROGET], for which, in series [1], the EC50 – broadly, the concentration at which the effect is half-maximal – stood at 0.15 nM. The IC50 (commonly the point on the concentration scale where inhibition reaches its midpoint) in [2] turned out to be 0.5 nM.

Compound `Cn1c(C#N)ccc1-c1ccc2c(c1)C(C)(C)OC(=O)N2` returned an IC50 in series [2] of 4.9 nM.

Take `Cn1c(C#N)ccc1-c1ccc2c(c1)CC(=O)N2`: the results for the IC50 in series [3] and in series [2] were 20 nM and 80 nM, respectively. For the same compound, the half-life in series [4], in [5] and in series [6] was more than 30 min each time.

As for `N#Cc1ccc(-c2ccc3c(c2)CC(=O)N3)[nH]1`, the IC50 in series [3] is 300 nM.

Consider `Cn1c(C#N)ccc1-c1cc(F)c2c(c1)C1(CCCC1)C(=O)N2`, for which, in series [1], the EC50 was found to be 3000 nM. In series [2], the IC50 was found to be 14.7 nM.

As to `Cn1c(C#N)ccc1-c1ccc2c(c1F)C(C)(C)C(=O)N2`, the IC50 is 5.9 nM in series [3] and 5.5 nM in series [2]. Also, the half-life (in general, how long it takes for the measured level to halve) in series [5] turned out to be 2 min.

For the compound `CCCN1C(=O)C(C)(C)c2cc(-c3ccc(C#N)n3C)cc(F)c21`, the half-inhibitory concentration (IC50) in [3] worked out at 27 nM.

For `CC(=O)OCN1C(=O)C(C)(C)c2cc(-c3ccc(C#N)n3C)cc(F)c21`, the IC50 in series [3] was 48 nM.

Regarding `Cn1c(C#N)ccc1-c1ccc2c(c1)C1(CCCCC1)C(=O)N2`, in series [1], the EC50 worked out at 2.3 nM. In series [2], this compound came in with an IC50 of 3.3 nM.

Regarding `Cn1c(C#N)ccc1-c1cc(F)c2c(c1)C1(CCCCC1)C(=O)N2`, in series [1], the half-maximal effective concentration (EC50) came out at 1.3 nM. Also, the IC50 in series [2] was 3.6 nM.

Consider `CCC1(CC)C(=O)Nc2ccc(-c3ccc(C#N)n3C)cc21`, for which the IC50 in series [2] amounted to 36 nM. Besides, the results for the half-life in series [4], in [5] and in series [6] were more than 30 min, 10 min and 15 min, respectively.

Regarding `Cn1c(C#N)ccc1-c1cc2c(cc1F)NC(=O)C2(C)C`, the IC50 in [3] stood at 20.3 nM. In addition, the half-life in [5] amounted to 30 min.

`CC#C[C@]1(O)CC[C@H]2[C@@H]3CCC4=CC(=O)CCC4=C3[C@@H](c3ccc(N(C)C)cc3)C[C@@]21C` [MIFEPRISTONE]: the Activity in series [7] was 60%. For the same compound, in [8], the ED50 (in general, the midpoint of the dose-response relation) was found to be 0.7 mg/kg.

Consider `Cn1c(C#N)ccc1-c1ccc2c(c1)C1(CCCC1)C(=O)N2`, for which, in series [1], the 50% effective concentration (EC50) turned out to be 300 nM. In addition, the IC50 in [2] came to 8.1 nM.

In the case of `Cn1c(C#N)ccc1-c1ccc2c(c1)C(C)(C)C(=O)N2`, the C0 in [9] was 288 ng/mL; in [15], 241 ng/mL. This compound also showed an Activity in series [7] of 0%. For the same compound, the results for the Vd in [10] and in series [11] were 1.6 L/kg and 2.2 L/kg, respectively. Also, the AUC(0-inf) (commonly total exposure, with the tail of the curve extrapolated) in series [12] amounted to 937 ng·h/mL. In addition, the IC50 in [2] came out at 22 nM. The clearance (as a rule, a measure of how efficiently the substance is removed, as volume per time) in [13] is 9 mL/min/kg; in [14], 12 mL/min/kg. Besides, the half-life in [4] is more than 30 min; in [5], 6 min; in series [16], 180 min; in [6], 13 min.

`CCN1C(=O)C(C)(C)c2cc(-c3ccc(C#N)n3C)cc(F)c21`: in series [3], the IC50 was 29 nM.

On to `C=C1CCO[C@]12CC[C@H]1[C@@H]3CCC4=CC(=O)CCC4=C3[C@@H](c3ccc(C(C)=O)cc3)C[C@@]12C`, for which the Activity in series [7] came out at 50%.

For the compound `CN1C(=O)C(C)(C)c2cc(-c3ccc(C#N)n3C)cc(F)c21`, the IC50 in series [3] stood at 15 nM.
